ChEMBL document CHEMBL4184236, “Design, synthesis and biological evaluation of matrine derivatives as potential anticancer agents” (Bioorg Med Chem Lett, 2018)

Experiments:
CNE-2 [1] = assay: Induction of apoptosis in human CNE2 cells assessed as early apoptotic cells level at 50 uM incubated for 24 hrs by Annexin V-FITC/PI dual staining based flow cytometry (reference value: 3.56%); type: functional
How it was run: (§1)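 CNE2 and SMMC-7721 cells were treated for 24 h at 0, 5, 10 or 30 µM, or at 0, 10, 20 or 50 µM depending on compound. Cells were stained with Annexin V-FITC/propidium iodide and quantified by flow cytometry. Apoptotic cells were counted as AV+/PI− (lower right) plus AV+/PI+ (upper right) quadrants.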

CNE-2 [2] = assay: Induction of apoptosis in human CNE2 cells assessed as necrotic cells level at 20 uM incubated for 24 hrs by Annexin V-FITC/PI dual staining based flow cytometry (reference value: 3.43%); type: functional; how it was run: as §1
SMMC-7721 [3] = assay: Induction of apoptosis in human SMMC7721 cells assessed as viable cells level at 10 uM incubated for 24 hrs by Annexin V-FITC/PI dual staining based flow cytometry (reference value: 96.2%); type: functional; how it was run: as §1
SMMC-7721 [4] = assay: Induction of apoptosis in human SMMC7721 cells assessed as late apoptotic cells level at 50 uM incubated for 24 hrs by Annexin V-FITC/PI dual staining based flow cytometry (reference value: 1.6%); type: functional; how it was run: as §1
SMMC-7721 [5] = assay: Induction of apoptosis in human SMMC7721 cells assessed as late apoptotic cells level at 10 uM incubated for 24 hrs by Annexin V-FITC/PI dual staining based flow cytometry (reference value: 1.6%); type: functional; how it was run: as §1
CNE-2 [6] = assay: Induction of apoptosis in human CNE2 cells assessed as necrotic cells level at 50 uM incubated for 24 hrs by Annexin V-FITC/PI dual staining based flow cytometry (reference value: 3.43%); type: functional; how it was run: as §1
CNE-2 [7] = assay: Induction of apoptosis in human CNE2 cells assessed as viable cells level at 50 uM incubated for 24 hrs by Annexin V-FITC/PI dual staining based flow cytometry (reference value: 91.6%); type: functional; how it was run: as §1
SMMC-7721 [8] = assay: Induction of apoptosis in human SMMC7721 cells assessed as early apoptotic cells level at 50 uM incubated for 24 hrs by Annexin V-FITC/PI dual staining based flow cytometry (reference value: 1%); type: functional; how it was run: as §1
CNE-2 [9] = assay: Induction of apoptosis in human CNE2 cells incubated for 24 hrs by Annexin V-FITC/PI dual staining based flow cytometry; type: functional, cell-based; how it was run: as §1
SMMC-7721 [10] = assay: Anticancer activity against human SMMC7721 cells assessed as reduction in cell viability incubated for 48 hrs MTT assay; type: functional, cell-based; conditions: SMMC-7721, 48 h
How it was run: (§2)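 MTT assay on human hepatocarcinoma SMMC-7721, lung carcinoma A549 and nasopharyngeal carcinoma CNE2 cells, with matrine as comparator and cisplatin as positive control. IC50 is the concentration that lowers optical density of treated cells by 50% versus untreated cells, given as the mean ± SD of three experiments.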

SMMC-7721 [11] = assay: Induction of apoptosis in human SMMC7721 cells incubated for 24 hrs by Annexin V-FITC/PI dual staining based flow cytometry; type: functional, cell-based; how it was run: as §1
SMMC-7721 [12] = assay: Induction of apoptosis in human SMMC7721 cells assessed as necrotic cells level at 50 uM incubated for 24 hrs by Annexin V-FITC/PI dual staining based flow cytometry (reference value: 1.18%); type: functional; how it was run: as §1
CNE-2 [13] = assay: Induction of apoptosis in human CNE2 cells assessed as late apoptotic cells level at 50 uM incubated for 24 hrs by Annexin V-FITC/PI dual staining based flow cytometry (reference value: 1.37%); type: functional; how it was run: as §1
SMMC-7721 [14] = assay: Induction of apoptosis in human SMMC7721 cells assessed as necrotic cells level at 20 uM incubated for 24 hrs by Annexin V-FITC/PI dual staining based flow cytometry (reference value: 1.18%); type: functional; how it was run: as §1
SMMC-7721 [15] = assay: Induction of apoptosis in human SMMC7721 cells assessed as late apoptotic cells level at 20 uM incubated for 24 hrs by Annexin V-FITC/PI dual staining based flow cytometry (reference value: 1.6%); type: functional; how it was run: as §1
SMMC-7721 [16] = assay: Induction of apoptosis in human SMMC7721 cells assessed as early apoptotic cells level at 20 uM incubated for 24 hrs by Annexin V-FITC/PI dual staining based flow cytometry (reference value: 1%); type: functional; how it was run: as §1
SMMC-7721 [17] = assay: Induction of apoptosis in human SMMC7721 cells assessed as viable cells level at 50 uM incubated for 24 hrs by Annexin V-FITC/PI dual staining based flow cytometry (reference value: 96.2%); type: functional; how it was run: as §1
CNE-2 [18] = assay: Induction of apoptosis in human CNE2 cells assessed as early apoptotic cells level at 20 uM incubated for 24 hrs by Annexin V-FITC/PI dual staining based flow cytometry (reference value: 3.56%); type: functional; how it was run: as §1
CNE-2 [19] = assay: Induction of apoptosis in human CNE2 cells assessed as viable cells level at 20 uM incubated for 24 hrs by Annexin V-FITC/PI dual staining based flow cytometry (reference value: 91.6%); type: functional; how it was run: as §1
CNE-2 [20] = assay: Induction of apoptosis in human CNE2 cells assessed as late apoptotic cells level at 20 uM incubated for 24 hrs by Annexin V-FITC/PI dual staining based flow cytometry (reference value: 1.37%); type: functional; how it was run: as §1
SMMC-7721 [21] = assay: Induction of apoptosis in human SMMC7721 cells assessed as viable cells level at 20 uM incubated for 24 hrs by Annexin V-FITC/PI dual staining based flow cytometry (reference value: 96.2%); type: functional; how it was run: as §1
SMMC-7721 [22] = assay: Induction of apoptosis in human SMMC7721 cells assessed as early apoptotic cells level at 10 uM incubated for 24 hrs by Annexin V-FITC/PI dual staining based flow cytometry (reference value: 1%); type: functional; how it was run: as §1
SMMC-7721 [23] = assay: Induction of apoptosis in human SMMC7721 cells assessed as necrotic cells level at 10 uM incubated for 24 hrs by Annexin V-FITC/PI dual staining based flow cytometry (reference value: 1.18%); type: functional; how it was run: as §1
CNE-2 [24] = assay: Anticancer activity against human CNE2 cells assessed as reduction in cell viability incubated for 48 hrs MTT assay; type: functional, cell-based; conditions: CNE-2, 48 h; how it was run: as §2
A549 = assay: Anticancer activity against human A549 cells assessed as reduction in cell viability incubated for 48 hrs MTT assay; type: functional, cell-based; conditions: A549, 48 h; how it was run: as §2

Structure (SMILES): COc1ccc2c(c1)c(/C=C1\CC[C@@H]3[C@H]4CCCN5CCC[C@@H](CN3C1=O)[C@@H]45)cn2Cc1cccc(Cl)c1
- Activity (CNE-2 [1]): 45.9%
- Activity (CNE-2 [2]): 2.7%
- Activity (SMMC-7721 [3]): 60.3%
- Activity (SMMC-7721 [4]): 79.5%
- Activity (SMMC-7721 [5]): 3.4%
- Activity (CNE-2 [6]): 4.62%
- Activity (CNE-2 [7]): 21.2%
- Activity (SMMC-7721 [8]): 15.5%
- Activity (CNE-2 [9]): Dose-dependent effect
- IC50 (SMMC-7721 [10]): 3.95 µM
- Activity (SMMC-7721 [11]): Dose-dependent effect
- Activity (SMMC-7721 [12]): 2.91%
- Activity (CNE-2 [13]): 28.3%
- Activity (SMMC-7721 [14]): 2.53%
- Activity (SMMC-7721 [15]): 18.2%
- Activity (SMMC-7721 [16]): 40.6%
- Activity (SMMC-7721 [17]): 2.15%
- Activity (CNE-2 [18]): 29.9%
- Activity (CNE-2 [19]): 58.7%
- Activity (CNE-2 [20]): 8.7%
- Activity (SMMC-7721 [21]): 38.6%
- Activity (SMMC-7721 [22]): 35.6%
- Activity (SMMC-7721 [23]): 0.69%
- IC50 (CNE-2 [24]): 3.42 µM
- IC50 (A549): 4.96 µM

Structure (SMILES): CC(C)(C)c1ccc(Cn2ccc3c(/C=C4\CC[C@@H]5[C@H]6CCCN7CCC[C@@H](CN5C4=O)[C@@H]67)cccc32)cc1
- IC50 (SMMC-7721 [10]): 13.8 µM
- IC50 (CNE-2 [24]): 9.75 µM
- IC50 (A549): 15.5 µM

Structure (SMILES): O=C1/C(=C/c2cn(Cc3cccc(Cl)c3)c3ccccc23)CC[C@@H]2[C@H]3CCCN4CCC[C@@H](CN12)[C@@H]34
- IC50 (SMMC-7721 [10]): 7.58 µM
- IC50 (CNE-2 [24]): 6.36 µM
- IC50 (A549): 7.53 µM

Structure (SMILES): COc1ccc(Cn2cc(/C=C3\CC[C@@H]4[C@H]5CCCN6CCC[C@@H](CN4C3=O)[C@@H]56)c3ccccc32)cc1OC
- IC50 (SMMC-7721 [10]): 11.8 µM
- IC50 (CNE-2 [24]): 11.6 µM
- IC50 (A549): 12.5 µM

Structure (SMILES): O=C1/C(=C/c2cccn2Cc2ccccc2Cl)CC[C@@H]2[C@H]3CCCN4CCC[C@@H](CN12)[C@@H]34
- IC50 (SMMC-7721 [10]): 26 µM
- IC50 (CNE-2 [24]): 26.3 µM
- IC50 (A549): 26.2 µM

Structure (SMILES): O=C1/C(=C/c2cccc3c2ccn3Cc2cccc(Cl)c2)CC[C@@H]2[C@H]3CCCN4CCC[C@@H](CN12)[C@@H]34
- IC50 (SMMC-7721 [10]): 6.83 µM
- IC50 (CNE-2 [24]): 6.64 µM
- IC50 (A549): 7.07 µM
